Active and inactive are the calls of the source. The rule behind the calls is not given here.
Experiments:
518A2 = assay: Growth inhibition of human 518A2 cells at 30 uM after 96 hrs by SRB assay; format: functional, cell-based
How it was run: (§1)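 Same SRB set-up: RPMI 1640 with 10% FBS at 37 °C, 5% CO2, and a 96 h exposure starting 24 h after seeding (DMSO or DMF ≤0.5% final). Percent viable cells relative to untreated controls is read at 30 µM, the top concentration of the 0–30 µM dilution series. Cells were fixed with TCA, stained with SRB and read at 570 nm; ≥3 independent experiments.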

A-431 [1] = assay: Growth inhibition of human A431 cells at 30 uM after 96 hrs by SRB assay; format: functional, cell-based; how it was run: as §1
A253 = assay: Growth inhibition of human A253 cells at 30 uM after 96 hrs by SRB assay; format: functional, cell-based; how it was run: as §1
FaDu = assay: Growth inhibition of human FADU cells at 30 uM after 96 hrs by SRB assay; format: functional, cell-based; how it was run: as §1
A549 = assay: Growth inhibition of human A549 cells at 30 uM after 96 hrs by SRB assay; format: functional, cell-based; how it was run: as §1
A2780 [2] = assay: Growth inhibition of human A2780 cells at 30 uM after 96 hrs by SRB assay; format: functional, cell-based; how it was run: as §1
DLD-1 = assay: Growth inhibition of human DLD1 cells at 30 uM after 96 hrs by SRB assay; format: functional, cell-based; how it was run: as §1
HCT-8 = assay: Growth inhibition of human HCT8 cells at 30 uM after 96 hrs by SRB assay; format: functional, cell-based; how it was run: as §1
HCT-116 [3] = assay: Growth inhibition of human HCT116 cells at 30 uM after 96 hrs by SRB assay; format: functional, cell-based; how it was run: as §1
HT-29 = assay: Growth inhibition of human HT-29 cells at 30 uM after 96 hrs by SRB assay; format: functional, cell-based; how it was run: as §1
SW480 = assay: Growth inhibition of human SW480 cells at 30 uM after 96 hrs by SRB assay; format: functional, cell-based; how it was run: as §1
8505C = assay: Growth inhibition of human 8505C cells at 30 uM after 96 hrs by SRB assay; format: functional, cell-based; how it was run: as §1
SW-1736 [4] = assay: Growth inhibition of human SW1736 cells at 30 uM after 96 hrs by SRB assay; format: functional, cell-based; how it was run: as §1
Homo sapiens = organism: Homo sapiens; assay: Growth inhibition of human Liposarcoma cells at 30 uM after 96 hrs by SRB assay; format: functional; how it was run: as §1
A2780 [5] = assay: Cytotoxicity against human A2780 cells after 96 hrs by SRB assay; format: functional, cell-based; conditions: A2780, 96 h
How it was run: (§2)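 Monolayer cells grown in RPMI 1640 with 10% heat-inactivated FBS and penicillin/streptomycin at 37 °C, 5% CO2. Cells were seeded and, after 24 h, exposed to serial dilutions (0–30 µM; DMSO or DMF ≤0.5% final) for 96 h. They were then fixed with 10% TCA at 4 °C, stained with 0.4% SRB and dissolved in 10 mM Tris, with absorbance read at 570 nm. IC50 comes from semi-log dose–response curves of survival versus untreated controls, from ≥3 independent experiments.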

HCT-116 [6] = assay: Cytotoxicity against human HCT116 cells after 96 hrs by SRB assay; format: functional, cell-based; conditions: HCT-116, 96 h; how it was run: as §2
SW-1736 [7] = assay: Cytotoxicity against human SW1736 cells after 96 hrs by SRB assay; format: functional, cell-based; conditions: SW-1736, 96 h; how it was run: as §2
A-431 [8] = assay: Cytotoxicity against human A431 cells after 96 hrs by SRB assay; format: functional, cell-based; conditions: A-431, 96 h; how it was run: as §2

SMILES	growth inhibition (GI) (518A2)	growth inhibition (GI) (A-431 [1])	growth inhibition (GI) (A253)	growth inhibition (GI) (FaDu)	growth inhibition (GI) (A549)	growth inhibition (GI) (A2780 [2])	growth inhibition (GI) (DLD-1)	growth inhibition (GI) (HCT-8)	growth inhibition (GI) (HCT-116 [3])	growth inhibition (GI) (HT-29)	growth inhibition (GI) (SW480)	growth inhibition (GI) (8505C)	growth inhibition (GI) (SW-1736 [4])	growth inhibition (GI) (Homo sapiens)	IC50 (A2780 [5])	IC50 (HCT-116 [6])	IC50 (SW-1736 [7])	IC50 (A-431 [8])
C=C(C)[C@@H]1CC[C@]2(/C=C/C(=O)OCC)CC[C@]3(C)[C@H](CC[C@@H]4[C@@]5(C)CC[C@H](OC(C)=O)C(C)(C)[C@@H]5CC[C@]43C)[C@@H]12	inactive	inactive	inactive	inactive	inactive	inactive	inactive	inactive	inactive	inactive	inactive	inactive	inactive	inactive				
C=C(C)[C@@H]1CC[C@]2([C@@H]3O[C@@H]3C#N)CC[C@]3(C)[C@H](CC[C@@H]4[C@@]5(C)CC[C@H](OC(C)=O)C(C)(C)[C@@H]5CC[C@]43C)[C@@H]12	inactive	inactive	inactive	inactive	inactive	inactive	inactive	inactive	inactive	inactive	inactive	inactive	inactive	inactive				
C=C(C)[C@@H]1CC[C@]2([C@@H]3O[C@H]3C(=O)OC)CC[C@]3(C)[C@H](CC[C@@H]4[C@@]5(C)CC[C@H](OC(C)=O)C(C)(C)[C@@H]5CC[C@]43C)[C@@H]12	inactive	inactive	inactive	inactive	inactive		inactive	inactive		inactive	inactive	inactive		inactive	12.3 µM	18.1 µM	17.6 µM	
C=C(C)[C@@H]1CC[C@]2(/C=C/C(=O)OCC)CC[C@]3(C)[C@H](CC[C@@H]4[C@@]5(C)CC[C@H](OC)C(C)(C)[C@@H]5CC[C@]43C)[C@@H]12	inactive	inactive	inactive	inactive	inactive	inactive	inactive	inactive	inactive	inactive	inactive	inactive	inactive	inactive				
C=C(C)[C@@H]1CC[C@]2(/C=C3\CCOC3=O)CC[C@]3(C)[C@H](CC[C@@H]4[C@@]5(C)CC[C@H](OC(C)=O)C(C)(C)[C@@H]5CC[C@]43C)[C@@H]12	inactive		inactive	inactive	inactive	inactive	inactive	inactive		inactive	inactive	inactive		inactive		13.9 µM	18.8 µM	19.4 µM
C=C(C)[C@@H]1CC[C@]2([C@@H]3O[C@@]34CCOC4=O)CC[C@]3(C)[C@H](CC[C@@H]4[C@@]5(C)CC[C@H](OC(C)=O)C(C)(C)[C@@H]5CC[C@]43C)[C@@H]12	inactive	inactive		inactive	inactive	inactive	inactive	inactive	inactive	inactive	inactive	inactive	inactive	inactive				
C=C(C)[C@@H]1CC[C@]2([C@H](O)CC(=O)OCC)CC[C@]3(C)[C@H](CC[C@@H]4[C@@]5(C)CC[C@H](OC)C(C)(C)[C@@H]5CC[C@]43C)[C@@H]12	inactive	inactive	inactive	inactive	inactive	inactive	inactive	inactive	inactive	inactive	inactive	inactive	inactive	inactive				

Source: ChEMBL document CHEMBL1159047, “Synthesis and biological evaluation of antitumour-active betulin derivatives” (Bioorg Med Chem, 2010)
